Publication PMC3172994 (Biochemistry, 2011)
Several values for one entry are separate records, joined by “and”; a condition that tells them apart may be missing. Equal values may be shown once. Read-outs that look alike come from different tables or passages of the source.

Experiments:
[1] = target: thrombin; settings: cited from earlier work
[2] = target: T1, human α-thrombin (Homo sapiens, UniProt P00734); assay type: biochemical
Procedure, shortened: (§1)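 Purified α-thrombin with the test compound in 20 mM phosphate or Tris, pH 7.4, 150 mM NaCl, 0.1 mM EDTA or CaCl₂, 0.1% PEG 8000. Cuvette format: 5 nM enzyme, 50 μM Spectrozyme TH, room temperature. Plate format: 12.5 nM enzyme, 10 min preincubation at 25 °C. Initial A405 rate taken as activity relative to a no-compound control. A logistic fit gave IC50, Hill slope and maximal inhibition (from Y0, YM).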

[3] = target: HT cleavage of human fibrinogen (Homo sapiens, UniProt P00734); test: Turbidimetric assay of thrombin cleavage of fibrinogen; assay type: biochemical; settings: 0.7 - 1.8 mM SOS, turbidity at 600 nm
[4] = target: BT (bovine thrombin) (Bos taurus, UniProt P00735); assay type: biochemical; settings: not shown
Procedure, shortened: as §1

[5] = target: T1, human α-thrombin; test: PABA fluorescence titration of SOS binding to human thrombin; settings: for ΔG° / ΔFMAX / Kd: pH 7.4, 25 °C; for ΔFMAX: PABA fluorescence λEM 370 nm; for Kd: read-out: KD,OBS
[6] = test system: thrombin; settings: cited from earlier work; remark: listed apart in the source
[7] = pH 7.4, I = 0.15, 25 °C, Spectrozyme TH

N=C(N)c1ccc(N)cc1 [PABA, p-aminobenzamidine]
Kd [1]: 60 to 80 µM

O=S(=O)(O)OC[C@H]1O[C@@](COS(=O)(=O)O)(O[C@H]2O[C@H](COS(=O)(=O)O)[C@@H](OS(=O)(=O)O)[C@H](OS(=O)(=O)O)[C@H]2OS(=O)(=O)O)[C@@H](OS(=O)(=O)O)[C@@H]1OS(=O)(=O)O [SOS, Sucrose octasulfate]
maximal inhibition of Spectrozyme TH hydrolysis ([2]; HT, from Y0 and YM of equation 3): 13.5 ± 0.2%
Hill slope [2, 7]: 1.5 ± 0.5
IC50 [2, 7]: 4.5 ± 1.1 µM
effect on fibrinogen cleavage profile [3]: gradual increase in the lag time of cleavage
maximal inhibition of Spectrozyme TH hydrolysis [4]: 20 ± 2.0%
contribution due to non-ionic forces [5]: 2.4 kcal/mol
maximal decrease in fluorescence at 370 nm ([5]; 20 mM sodium phosphate, pH 7.4, 50 mM NaCl): approximately 5%
ΔG° ([5]; 50 mM NaCl): 7.9 ± 0.1 kcal/mol
ΔFMAX ([5]; 50 mM NaCl): −4.8±0.1%
ΔG° ([5]; 150 mM NaCl): 6.4 ± 0.2 kcal/mol
ΔFMAX ([5]; 150 mM NaCl): −6.4±0.3%
ΔG° ([5]; 250 mM NaCl): 5.2 ± 0.2 kcal/mol
ΔFMAX ([5]; 250 mM NaCl): −9.2±0.6%
non-ionic contribution relative to heparin - HT complex ([5]; SOS - HT vs heparin - HT): approximately 12.5 fold
slope of logKD,OBS vs log[Na+] ([5]; pH 7.4): 3.8 ± 0.5
contribution of non-ionic forces, share of total binding energy ([5]; pH 7.4, I 0.15): approximately 35%
ionic binding energy ([5]; pH 7.4, I = 0.15, 25 °C): 4.5 kcal/mol
Kd ([5]; 50 mM NaCl, I = 0.085): ~1.4 µM and 1.4 µM
Kd ([5]; 150 mM NaCl): 22 ± 4 µM
Kd ([5]; 250 mM NaCl): 149 ± 25 µM
inhibition of thrombin hydrolysis of CBS31.39 [6]: ≤ 10%
